Legend:
SARS-CoV-2 = experiment: Antiviral activity against S-protein based pseudotyped SARS-CoV-2 infected in Huh7 cells measured after 24 hrs by bright-Glo luciferase assay; assay type: functional, organism-based; settings: Severe acute respiratory syndrome coronavirus 2, Huh-7, 24 h
Summary of the method: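 Serial dilutions from 200 μM were held with pseudotyped SARS-CoV-2 (1.3 × 10^4 TCID50) at 37 °C for 1 h, then mixed with Huh7 cells (2000 cells/well) and incubated 24 h. EC50 was calculated from bioluminescence intensity.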

[1] = Selectivity index, ratio of CC50 for cytotoxicity against golden hamster BSR cells to EC50 for antirabies activity against Rabies virus infected in golden hamster BSR cells; assay type: toxicity, cell-based; settings: read-out: Selectivity Index
Lyssavirus rabies = experiment: Antirabies activity against rabies CVS infected in golden hamster BSR cells preincubated for 1 hr followed by mixing of cells measured after 24 hrs by inverted fluorescence microscope analysis; assay type: functional, organism-based
Huh-7 = experiment: Cytotoxicity against human HuH-7 cells assessed as reduction in cell viability incubated for 24 hrs by microplate reader assay; assay type: functional
[2] = Cytotoxicity against golden hamster BSR cells assessed as reduction in cell viability incubated for 24 hrs by microplate luminometer method; assay type: toxicity, cell-based, Mesocricetus auratus; settings: for CC50: bsr, 24 h; for CC50 at 24 h: BSR cells
Summary of the method: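 BSR cells given serial dilutions from 200 μM, with medium in place of virus. After 24 h at 37 °C, viability was read by luminometer and CC50 calculated.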

[3] = Selectivity index, ratio of CC50 for cytotoxicity against human Huh7 cells to EC50 for antiviral activity against S-protein based pseudotyped SARS-CoV-2 infected in Huh7 cells; assay type: functional

Row | Structure (SMILES) | EC50 (SARS-CoV-2) [µM] | selectivity ratio [1] | EC50 (Lyssavirus rabies) [µM] | CC50 (Huh-7) [µM] | CC50 [2] [µM] | Selectivity Index [3] | CC50 at 24 h [2] [µM]
1 | CC(C)/N=c1\cc2n(-c3ccccc3)c3ccccc3nc-2cc1Nc1ccc(Cl)cc1 | < 10 | 22.4 | 1.9 | 16.1 | 42.6 | >1.6 | –
2 | CC(C)/N=c1\cc2n(-c3ccc(Cl)cc3)c3ccccc3nc-2cc1Nc1ccc(OC(F)(F)F)cc1 | 9.98 | 182 | 1.77 | 38.4 | – | 3.8 | –
3 | COc1ccc(Nc2cc3nc4ccccc4n(-c4ccc(OC)nc4)c-3c/c2=N\C(C)C)cc1 | < 10 | 24.5 | 13.2 | 17.1 | – | >1.7 | 323
4 | CCC/N=c1\cc2n(-c3ccccc3)c3ccccc3nc-2cc1Nc1ccccc1 | < 10 | 19 | 0.76 | 35.6 | 14.4 | >3.5 | –
5 | Fc1ccc(Nc2cc3nc4ccccc4n(-c4ccc(Cl)cc4)c-3c/c2=N\C2CC2)cc1 | 13.5 | 47.1 | 6.86 | 16.7 | – | 1.2 | –
6 | CC(C)/N=c1\cc2n(-c3ccc(F)cc3)c3ccccc3nc-2cc1Nc1ccc(Cl)cc1 | 29.6 | 55.6 | 4.02 | 17 | – | 0.6 | 223
7 | COc1ccc(-n2c3c/c(=N\C4CC4)c(Nc4ccc(F)cc4)cc-3nc3ccccc32)cn1 | 33.1 | 8.1 | 13.2 | 88.9 | 107 | 2.7 | –
8 | CCC/N=c1\cc2n(-c3ccc(Cl)cc3)c3ccccc3nc-2cc1Nc1ccc(F)cc1 | 10.3 | 32.6 | 1.67 | 14.9 | 54.5 | 1.5 | –
9 | N=c1cc2n(-c3ccc(Cl)cc3)c3ccccc3nc-2cc1Nc1ccccc1 | < 10 | 1.7 | 20.6 | < 10 | 35.4 | – | –
10 | CC(C)/N=c1\cc2n(-c3ccc(F)cc3)c3ccccc3nc-2cc1Nc1ccc(F)cc1 | 81.1 | 134 | 2.29 | 267 | – | 3.3 | 314
11 | COc1ccc(Nc2cc3nc4ccccc4n(-c4ccc(Cl)cc4)c-3cc2=N)c(OC)c1 | 16.1 | 1 | 35.4 | 16.6 | – | 1 | –
12 | COc1ccc(-n2c3c/c(=N\C(C)C)c(Nc4ccccc4)cc-3nc3ccccc32)cn1 | < 10 | 26.3 | 12.3 | < 10 | – | – | 323
13 | COc1ccc(Nc2cc3nc4ccccc4n(-c4ccc(Cl)cc4)c-3c/c2=N\C(C)C)cc1 | 16.6 | 19 | 6.86 | 88.9 | 130 | 5.4 | –
14 | COc1ccc(-n2c3c/c(=N\C4CCC(OC)CC4)c(Nc4ccc(F)cc4)cc-3nc3ccccc32)cn1 (stereo not given) | < 10 | 33.1 | 2.55 | 51.3 | 84.4 | >5.1 | –
15 | CCC/N=c1\cc2n(-c3ccc(OC)nc3)c3ccccc3nc-2cc1Nc1ccc(F)cc1 | < 10 | 76.4 | 1.4 | < 10 | 107 | – | –
16 | COc1ccc(Nc2cc3nc4ccccc4n(-c4ccc(Cl)cc4)c-3c/c2=N\C(C)C)c(OC)c1 | < 10 | 17.6 | 6.86 | 13.5 | 120 | >1.3 | –
17 | Clc1ccc(Nc2cc3nc4ccccc4n(-c4ccc(Cl)cc4)c-3c/c2=N\C2CC2)cc1 | 141 | 14.2 | 22.7 | > 267 | – | >1.9 | –
18 | CC(C)/N=c1\cc2n(-c3ccc(Cl)cc3)c3ccccc3nc-2cc1Nc1ccc(F)cc1 | 14.5 | 61.7 | 4.56 | 40.6 | – | 2.8 | 281
19 | COc1ccc(Nc2cc3nc4ccccc4n(-c4ccc(Cl)cc4)c-3c/c2=N\C(C)C)cn1 | 153 | 15.5 | 2.29 | > 267 | 35.4 | >1.7 | –
20 | COc1ccc(Nc2cc3nc4ccccc4n(-c4ccc(Cl)cc4)c-3cc2=N)cc1 | 154 | 1 | 106 | > 267 | – | >1.7 | –
21 | CC(C)/N=c1\cc2n(-c3ccccc3)c3ccccc3nc-2cc1NCc1ccccc1 | < 10 | 76.4 | 1.4 | < 10 | 107 | – | –
22 | N=c1cc2n(-c3ccc(Cl)cc3)c3ccccc3nc-2cc1Nc1ccc(Cl)cc1 | – | 1.7 | 20.6 | – | 35.4 | – | –
23 | CC(C)/N=c1\cc2n(-c3ccc(Cl)cc3)c3ccccc3nc-2cc1Nc1ccccc1 | 40.9 | 21.9 | 8.44 | 154 | 185 | 3.8 | –
24 | COc1ccc(Nc2cc3nc4ccccc4n(-c4ccccc4)c-3c/c2=N\C(C)C)cn1 | 13.5 | 21.2 | 5.03 | 22.7 | 107 | 1.7 | –
25 | CCC/N=c1\cc2n(-c3ccc(Cl)cc3)c3ccccc3nc-2cc1Nc1ccc(Cl)cc1 | 39.3 | 13 | 24.9 | 107 | – | 2.7 | 323
26 | CC(C)/N=c1\cc2n(-c3ccccc3)c3ccccc3nc-2cc1NCc1ccc(F)cc1 | < 10 | 9.1 | 1.9 | 29.6 | 17.3 | >2.9 | –
27 | COc1ccc(-n2c3c/c(=N\C(C)C)c(Nc4ccc(Cl)cc4)cc-3nc3ccccc32)cn1 | < 10 | 21.3 | 5.03 | 51.3 | 107 | >5.1 | –
28 | N=c1cc2n(-c3ccccc3)c3ccccc3nc-2cc1NCc1ccccc1 | – | 1 | 35.4 | – | – | – | 35.4
29 | CC(C)/N=c1\cc2n(-c3ccccc3)c3ccccc3nc-2cc1Nc1ccccc1 | 17.2 | 30.1 | 10.7 | 177 | – | 10.2 | 323
30 | CC(C)/N=c1\cc2n(-c3ccc(Cl)cc3)c3ccccc3nc-2cc1NCc1ccc(Cl)cc1 | 12.4 | 123 | 0.76 | 16.1 | 93.1 | 1.3 | –

From ChEMBL document CHEMBL5154797 (Eur J Med Chem, 2022)
